System: MS2 coat protein
Assay: apparent Kd, MS2 coat protein; higher = weaker binding; RNA-MaP array; FMN 200 µM where present
Procedure, shortened: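 Binding was read on Illumina sequencing-chip clusters where stalled E. coli RNA polymerase had transcribed each design. A titration of SNAP-549-labelled MS2 coat protein began at 0.7 or 1.5 nM and doubled to 3 µM, once without ligand and once with constant ligand, in 100 mM Tris-HCl pH 7.5, 80 mM KCl, 4 mM MgCl2, BSA, DTT, yeast tRNA and Tween-20. The apparent Kd is the median of filtered per-cluster binding-curve fits, based on green signal normalised to red-channel RNA signal and control-cluster median Fmax.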

[1] = designed as: OFF switch for flavin mononucleotide, no ligand
[2] = ligand present: flavin mononucleotide, designed as: OFF switch for flavin mononucleotide
[3] = designed as: ON switch for flavin mononucleotide, no ligand
[4] = ligand present: flavin mononucleotide, designed as: ON switch for flavin mononucleotide

## GAGCGGGAAACAUGAGGAUCACCCAUGUAAUAAGUCCUCAAGUAGGAUAUGCACACGAGAAGUGUGCAGAAGGGCUACCCGGUC
[1]
  apparent Kd: 20.9 nM
[2]
  apparent Kd: 28.8 nM

## UUACGUACGUAUGAGGAUAUCCAUAAUAAGACAUGAGGAUCACCCAUGUAAACAAAACAAUAAUGGGAGAAGGCAUACGUACGAA
[3]
  apparent Kd: 64.1 nM
[4]
  apparent Kd: 101 nM

## AUGCUAGUGUGAGGAUAUACAUGAGGAUCACCCAUGUGUCCGAAGAACGGGACAUGACGUUCGUCGUAGAAGGUACAUUAGCAU
[1]
  apparent Kd: 18.7 nM
[2]
  apparent Kd: 46.8 nM

## UGUCGGAGCAGAGGAUAUUACAUGAGGAUCACCCAUGUAUGAACCAAUAGCUGGAAACAGCAAUGUGAGAAGGCUGCUCCGACA
[1]
  apparent Kd: 5.47 nM
[2]
  apparent Kd: 52.3 nM

## UUUAGUUUAGGAUAUGUAGACAUUAACAUGAGGAUCACCCAUGUAGAUCCUGAAUUGGCUACAGAAGGGAGCAUUU
[1]
  apparent Kd: 290 nM
[2]
  apparent Kd: 314 nM

## CUGACGCAAGCAGGAUAUCUACUGGCGAUGGUACAUGAGGAUCACCCAUGUAGAGAAGGGCUAAGUGGAAGGAUAAAAUAAAAG
[1]
  apparent Kd: 110 nM
[2]
  apparent Kd: 120 nM

## UAGUCGGAGACAGGAUAUGUGACUGCAUAGUGCACAGAAGGGUCUACAUGAGGAUCACCCAUGUCACCGACCACCAAACAACAA
[3]
  apparent Kd: 552 nM
[4]
  apparent Kd: 33.3 nM

## AACAUACAUGAGGAUCACCCAUGUUCCGGCAGGACAGGAUAUACAUCGAAAGUGUUAUAAGUAGAAGGGUCAUAAA
[3]
  apparent Kd: 77.8 nM
[4]
  apparent Kd: 71.2 nM

## UCGACCAGCGCCGCUCGAACAUGAGGAUCACCCAUGUACUCCAGAAGGCCGCCCAAGUACGGAGUGGAGGAUAUGGAGGUUCUC
[3]
  apparent Kd: 39.5 nM
[4]
  apparent Kd: 25.4 nM

## ACUAGAUGAGGAUAUACACAUUUUAGUGUUCCUCUAGAUUAACAUGAGGAUCACCCAUGUAGAAGGCAUCAUUU
[1]
  apparent Kd: 78.5 nM
[2]
  apparent Kd: 231 nM

## GGUGCGUAUGUGAGGAUAUGCUGGUCCUUGGAUCAGCAGAAGGCACAUGAGGAUCACCCAUGUGGUGUCGUUCC
[1]
  apparent Kd: 397 nM
[2]
  apparent Kd: 29.3 nM

## GUAUCUUACCAAGGAUAUUUAAGAUUUGUGUAGACAUGAGGAUCACCCAUGUGGCCUUAGUCACGGGAGAAGGUGGUUUGAUAC
[3]
  apparent Kd: 940 nM
[4]
  apparent Kd: 492 nM

## UGGUACUAGGCAGGAUAUGGGAAGAUACAUGAGGAUCACCCAUGUUUAAGAAUGCCGAGAGGCAACUAGAAGGCCCUAGUACCU
[3]
  apparent Kd: 719 nM
[4]
  apparent Kd: 620 nM

## CAAUUUAUUACAGGAUAUACAAUACAAUGAUUAGUAGAAGGGUAUAAUACAUGAGGAUCACCCAUGUCAUGUGUCAUAAUAACC
[1]
  apparent Kd: 35.8 nM
[2]
  apparent Kd: 23.9 nM

## CGGAGACAUGAGGAUCACCCAUGUGAGGAUAUGCAAGCCCGACUGAUCGUUAGCCUAUGUAGAAGGCACGGGUC
[1]
  apparent Kd: 21.3 nM
[2]
  apparent Kd: 20 nM

## AGAGGACAUGAGGAUCACCCAUGUAAGGAUAUGCGGAGAGUUUGGAGAGGUCGGGUAGGCAGAAGGUACAGGAG
[1]
  apparent Kd: 65.1 nM
[2]
  apparent Kd: 91.7 nM

## ACAUUUAAUACAGGAUAUGUAUGUAUACAAUAGAUUGGUUUUAUCACAUCAACAGAAGGGUAGAACAUGAGGAUCACCCAUGUA
[3]
  apparent Kd: 114 nM
[4]
  apparent Kd: 79.8 nM

## UUAUUACGAGGAUAUCGUUUUUAUCACAUGAGGAUCACCCAUGUUGUUUAUGUUUCGUUUCGAGAAGGCGUUUGUU
[1]
  apparent Kd: 27.6 nM
[2]
  apparent Kd: 19.9 nM

## CGCUGCCACGCAGGAUAUGCAUUGGAUUACAAUGCAGAAGGGCGAUUACAUGAGGAUCACCCAUGUGUUGGCAGUGAAGAAGAG
[3]
  apparent Kd: 1490 nM
[4]
  apparent Kd: 83.4 nM

## UGCAUGCUAGGAUAUACGAAACAUUAGGGUUCUUUGUGUGAACAUGAGGAUCACCCAUGUAGAAGGAGCGUGCU
[1]
  apparent Kd: 151 nM
[2]
  apparent Kd: 38.5 nM

## UUGGGACUAUCAGGAUAUGGUGUAGCCCAGUAAAGGACAUGAGGAUCACCCAUGUACCAUUGGUACCAGAAGGGAUGAUCCUAC
[3]
  apparent Kd: 18.4 nM
[4]
  apparent Kd: 14.8 nM

## AUUUAGUGCGAGAAGGCGUGGUCACAUGAGGAUCACCCAUGUCAGUACACGAGGAUAUCGAUUCGCUGUGUAAACACAAGCGAC
[3]
  apparent Kd: 80.7 nM
[4]
  apparent Kd: 6.67 nM

## AGGAGACAUGAGGAUCACCCAUGUGCACGUGGAGGAGGAUAUGCUAGUAGAAGAUAGAAAGCAGAAGGCCUAAGAA
[3]
  apparent Kd: 69.2 nM
[4]
  apparent Kd: 80.5 nM

## AAUAACAGAGGAUAUACUAUUUUAUGUAUUUAUUAUUUUAAACAUGAGGAUCACCCAUGUAGAAGGCUGAGUAA
[1]
  apparent Kd: 23.8 nM
[2]
  apparent Kd: 21.3 nM

## AACAUGUGAGGAUAUUGAUUGGAGACGUGGAGACCGCUAAUUAAGAAGGUACAUGAGGAUCACCCAUGUCCCAU
[1]
  apparent Kd: 215 nM
[2]
  apparent Kd: 231 nM

## GCUGUAUAUGAGAAGGCGAUCAUGAAACAUGAUCGAGGAUAUCAUGUAAACAUGAGGAUCACCCAUGUAUGGGUAUUAAGCAGC
[3]
  apparent Kd: 280 nM
[4]
  apparent Kd: 46.6 nM

## GAGCGAAAGCUCAAUGUCGAUAGCAGAAGGAUAUGAAAACAUGAAAUAACAUGAGGAUCACCCAUGUAGGAUAUGCUAUCGACU
[1]
  apparent Kd: 7.41 nM
[2]
  apparent Kd: 14 nM

## AAAUAGCUUGAGGAUAUUGGAUUGGAUUCAGUGCGAGAAGGCAAGACAUGAGGAUCACCCAUGUUGUGUUGGGA
[1]
  apparent Kd: 47.2 nM
[2]
  apparent Kd: 90 nM

## UUAAAUCAUGUAGGAUAUGCAUGGCGAAGCUACGCAGAAGGACAUGAGGAUCACCCAUGUUAAAGCUUCCGAGUUCGGAGGCAA
[1]
  apparent Kd: 114 nM
[2]
  apparent Kd: 266 nM

## GACUUUUCUGAGGAUAUUGCAUCACCCGAUCUAUAAGAAGGCAGAACAUGAGGAUCACCCAUGUGGGUUUCUAG
[1]
  apparent Kd: 24.7 nM
[2]
  apparent Kd: 33.6 nM

## CCUCCACAUGAGGAUCACCCAUGUCAGGAUAUCGUGUGUUUUUUUUCGGUCGUGCGUGCGAGAAGGGACGUCUU
[1]
  apparent Kd: 25.9 nM
[2]
  apparent Kd: 29.7 nM

## GCACUGACAGGAUAUACAUGAGGAUCACCCAUGUGACCCUUACAGUACUCGCGUACUGGUAGAAGGGUCUGUGC
[2]
  apparent Kd: 140 nM

## AUAAUUUUAUAUAUCAUUUUAAUCAGAAGGCAUAACAUGAGGAUCACCCAUGUAAAUUAUUGUUAUGAGGAUAUGAUUUGGUUA
[1]
  apparent Kd: 20.3 nM
[2]
  apparent Kd: 72.2 nM

## GUAUCGUGAGGAUAUCAUGAUUGACUUUUGUUUUGUCAGCGUGAGAAGGCACAUGAGGAUCACCCAUGUGAUUA
[1]
  apparent Kd: 22.3 nM
[2]
  apparent Kd: 52.9 nM

## CGAAGUCCGUAGAAGGGUGACAUGAGGAUCACCCAUGUGCGAGCGGAGGGAGUCAUCGGCUCGCCACAGGAUAUACGGAGCACG
[3]
  apparent Kd: 58.1 nM
[4]
  apparent Kd: 49.2 nM

## CUAUUACGAGGAUAUCGUCAGAGUCACAUGAGGAUCACCCAUGUAUCCCACGGACCGGAAUGAGAAGGCGUUCAUG
[1]
  apparent Kd: 288 nM
[2]
  apparent Kd: 769 nM

## GCGCGCGCAGGAUAUACAAUGCGCGCGCGAAAGUGUGUGUUACAUGAGGAUCACCCAUGUAGAAGGGUGUGUGU
[1]
  apparent Kd: 539 nM
[2]
  apparent Kd: 492 nM

## GGAUUACAUGAGGAUCACCCAUGUGAGGAUAUCGAUGUCCCUUGGCGCGUGCGGGACUCGAGAAGGCACUUGGA
[1]
  apparent Kd: 47.8 nM
[2]
  apparent Kd: 248 nM

## UCUAUCAGAGGAUAUACAUGAGGAUCACCCAUGUCAGUCGAACGGGAUGGAAGGUUAGGUAGAAGGUUGUAGAU
[1]
  apparent Kd: 39.8 nM
[2]
  apparent Kd: 41.2 nM

## UAGUAGAUCCGAGGAUAUACAAUCCGGAAACGGUACAUGAGGAUCACCCAUGUAGAAGGCGGAUCUACAGGUACUAAAGUACCC
[1]
  apparent Kd: 5.89 nM
[2]
  apparent Kd: 8.32 nM

## CGCUGUCAUGCAGGAUAUGCAUUGGAUUACAAUGCAGAAGGGCGAUUACAUGAGGAUCACCCAUGUGUAGACAGUGAAGAAAAG
[3]
  apparent Kd: 145 nM
[4]
  apparent Kd: 13.8 nM

## GACAUUGACAAGAAGGCAAACAUGAGGAUCACCCAUGUUCUGCAUGUAUAUUGAGGAUAUUGCCAAUGCAUGUGGAUCACCCAA
[1]
  apparent Kd: 6.63 nM
[2]
  apparent Kd: 10.8 nM

## AAAGACAGACAUGAGGAUCACCCAUGUUAUGAAGAUACUGGGAGAAGGGCGAUUGCAAAGCAAUCGCAGGAUAUUCGUAUUGUC
[3]
  apparent Kd: 92.2 nM
[4]
  apparent Kd: 15.6 nM

## GGGUACAUCGGAGGAUAUCAUGUAAAUACAUGAGGAUCACCCAUGUCGAUGGAGACAUCGGAGAUUGAGAAGGCCGAUGUACCG
[3]
  apparent Kd: 452 nM
[4]
  apparent Kd: 25.9 nM

## UCAUGAAGGAUAGGAUAUGGACAUGAGGAUCACCCAUGUACAUGGGAAUGAAUACUGAAUUUGUACUAGAAGGGUUACAUAAAU
[1]
  apparent Kd: 56.4 nM
[2]
  apparent Kd: 37 nM

## ACAUGAGGAUCACCCAUGUAUUCAUAGGAUAUACUACAUGAGUUUCAUUCAUGUAAACUUGUAUUGUAGAAGGAUGUUACAUGU
[1]
  apparent Kd: 16.4 nM
[2]
  apparent Kd: 19.2 nM

## GUCAGCUCGUGAGGAUAUACAACACUGCUUCGGCAGUGUAUUAAGAUCACAUGAGGAUCACCCAUGUAGAAGGCACGAUCUGAU
[1]
  apparent Kd: 13.6 nM
[2]
  apparent Kd: 220 nM

## UUUAUAUAGUAAGGAUAUGUAUUAAUUUUAUAGACAGAAGGUACUGACAUGAGGAUCACCCAUGUUUUAGUGUGGGCAUGUAGU
[1]
  apparent Kd: 358 nM
[2]
  apparent Kd: 549 nM
